These results are taken from ChEMBL document CHEMBL4002619, “Targeting Type 2 Diabetes with C-Glucosyl Dihydrochalcones as Selective Sodium Glucose Co-Transporter 2 (SGLT2) Inhibitors: Synthesis and Biological Evaluation” (J Med Chem, 2017).

Activity calls are given as the source filed them. No cut-off for these calls is given here.

What all share (type): cell-based
Series [1] can be described thus: Inhibition of GLUT in HEK293 cells assessed as reduction in 2-deoxyglucose uptake pretreated for 10 mins followed by 2-deoxyglucose addition in presence of choline buffer measured after 1 hr by resazurin dye based fluorescence assay. The note with it: human. A general note: Alamar Blue is a resazurin reagent that responds to reducing activity.
Series [2] in a line: Inhibition of GLUT in HEK293 cells assessed as reduction in 2-deoxyglucose uptake pretreated for 10 mins followed by 2-deoxyglucose addition in presence of sodium buffer measured after 1 hr by resazurin dye based fluorescence assay. The following applies: human.
Series [3] concerns HEK293. Nature of the series: Cytotoxicity in HEK293 cells assessed as cell viability at 100 uM measured after 20 to 24 hrs by Cell-Titer Blue fluorescence assay. The following applies: human, hek293, 100 µM. In short, it runs like this: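 HEK293 cells (DMEM, 10% FBS, 37 °C, 5% CO2) seeded 2.0 × 10^4 cells/well 24 h before; compound at 100 µM in triplicate, 20-24 h at 37 °C; CellTiter-Blue 4 h at 37 °C; fluorescence ex 560/em 590 nm; viability as treated/untreated fluorescence ratio, %. DMSO-treated wells run alongside. Mean ± SD of three independent experiments.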

Series [4] deals with T1, Sodium/glucose cotransporter 2 (Homo sapiens, UniProt P31639).
T1 sequence (P31639 whole entry): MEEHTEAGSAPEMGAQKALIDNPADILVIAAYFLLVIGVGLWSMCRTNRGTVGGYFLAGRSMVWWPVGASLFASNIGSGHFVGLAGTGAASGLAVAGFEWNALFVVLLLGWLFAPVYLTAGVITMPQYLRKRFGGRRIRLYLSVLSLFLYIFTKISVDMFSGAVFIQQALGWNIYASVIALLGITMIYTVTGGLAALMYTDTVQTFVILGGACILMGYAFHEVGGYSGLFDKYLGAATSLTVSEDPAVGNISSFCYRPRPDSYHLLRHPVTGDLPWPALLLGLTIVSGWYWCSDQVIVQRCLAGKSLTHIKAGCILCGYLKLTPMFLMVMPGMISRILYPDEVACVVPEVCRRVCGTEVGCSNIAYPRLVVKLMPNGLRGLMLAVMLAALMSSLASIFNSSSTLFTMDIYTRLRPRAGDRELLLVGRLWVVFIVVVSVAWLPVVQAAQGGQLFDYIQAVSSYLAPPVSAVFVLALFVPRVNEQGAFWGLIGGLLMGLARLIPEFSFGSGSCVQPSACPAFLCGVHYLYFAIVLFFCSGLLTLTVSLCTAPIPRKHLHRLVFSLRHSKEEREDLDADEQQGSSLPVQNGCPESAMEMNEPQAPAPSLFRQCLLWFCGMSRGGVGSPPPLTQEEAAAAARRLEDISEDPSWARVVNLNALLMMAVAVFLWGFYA
Nature of the series: Inhibition of human SGLT2 expressed in HEK293 cells assessed as reduction in 2-deoxyglucose uptake pretreated for 10 mins followed by 2-deoxyglucose addition in presence of sodium buffer measured after 1 hr by resazurin dye based fluorescence assay.

Series [5] addresses T2, Sodium/glucose cotransporter 2 (Homo sapiens) (UniProt P31639).
T2 sequence (whole entry): T1 sequence (P31639 whole entry)
Nature of the series: Inhibition of human SGLT2 expressed in HEK293 cells assessed as reduction in 2-deoxyglucose uptake at 100 uM pretreated for 10 mins followed by 2-deoxyglucose addition in presence of sodium buffer measured after 1 hr by resazurin dye based fluorescence assay. In short, it runs like this:
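Stably transfected HEK293 expressing human SGLT2 (pCMV6-Neo, G418-selected), 2.0 × 10^4 cells/well, 24 h; 1 h preincubation in KRPH buffer at 37 °C; compound 100 µM; 2-deoxyglucose 1 mM, 1 h at 37 °C; NaOH lysis at 80-85 °C, neutralised; enzymatic cycling (G6PDH, NADP+, diaphorase, 10 µM resazurin, pH 8.2) 15-20 h; fluorescence ex 560/em 590 nm. Mean ± SD, three independent experiments.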

The target of series [6] is T3, Sodium/glucose cotransporter 1 (Homo sapiens, UniProt P13866).
T3 sequence (P13866 whole entry): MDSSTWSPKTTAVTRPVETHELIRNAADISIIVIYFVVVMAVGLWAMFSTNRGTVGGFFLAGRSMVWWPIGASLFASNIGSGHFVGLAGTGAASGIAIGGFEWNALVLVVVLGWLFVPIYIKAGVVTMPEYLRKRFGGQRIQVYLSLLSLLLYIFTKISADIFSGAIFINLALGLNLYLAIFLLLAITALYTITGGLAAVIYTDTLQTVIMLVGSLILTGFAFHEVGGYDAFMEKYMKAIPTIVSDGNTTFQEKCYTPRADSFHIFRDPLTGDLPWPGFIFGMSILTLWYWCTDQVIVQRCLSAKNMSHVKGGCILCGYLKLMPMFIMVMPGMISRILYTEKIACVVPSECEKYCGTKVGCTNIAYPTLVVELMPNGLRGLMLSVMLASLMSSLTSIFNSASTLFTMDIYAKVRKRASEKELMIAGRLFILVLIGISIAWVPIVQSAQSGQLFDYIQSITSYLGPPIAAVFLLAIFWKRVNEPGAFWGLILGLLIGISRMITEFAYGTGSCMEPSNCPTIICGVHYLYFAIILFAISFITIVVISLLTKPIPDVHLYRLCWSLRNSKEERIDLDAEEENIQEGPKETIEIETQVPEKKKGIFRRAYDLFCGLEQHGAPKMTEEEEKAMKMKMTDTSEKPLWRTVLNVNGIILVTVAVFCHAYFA
Nature of the series: Inhibition of human SGLT1 expressed in HEK293 cells assessed as reduction in 2-deoxyglucose uptake at 100 uM pretreated for 10 mins followed by 2-deoxyglucose addition in presence of sodium buffer measured after 1 hr by resazurin dye based fluorescence assay. The note with it: hek293, 1 h.

The nature of series [7]: Inhibition of GLUT in HEK293 cells assessed as reduction in 2-deoxyglucose uptake at 100 uM pretreated for 10 mins followed by 2-deoxyglucose addition in presence of choline buffer measured after 1 hr by resazurin dye based fluorescence assay. The following applies: human. In short, it runs like this: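 SGLT1 and SGLT2 stable HEK293 lines (G418-selected) assayed in sodium-free buffer, NaCl replaced by choline chloride; compounds at 100 µM; phlorizin and cytochalasin B as controls. 2-deoxyglucose 1 mM, 1 h at 37 °C; lysis in 0.1 M NaOH, 80-85 °C 40 min, neutralised; G6PDH/NADP+/diaphorase/resazurin cycling 15-20 h at 37 °C; resorufin fluorescence ex 560/em 590 nm.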

Turning to `C=C1[C@@H](C)[C@H]2[C@H](Cc3ccccc3)NC(=O)[C@]23OC(=O)/C=C/[C@H](O)CCC[C@@H](C)C/C=C/[C@H]3[C@@H]1O` [CYTOCHALASIN B], the “inhibition (INH)” value in series [1] and in series [2] was “Active” throughout.
With `O=C(/C=C/c1ccc(F)cc1)c1c(O)cc(O)cc1O` [4-FLUORO-2',4',6'-TRIHYDROXYCHALCONE], the Activity entry in series [3] is on record as “Non-Toxic”. For the same compound, the IC50 in series [4] was 51.7 µM. Besides, the inhibition entry in series [5] is “Active”. The “inhibition (INH)” value in series [6] and in series [7] was “Active” each time.
As to `Cc1ccc(CCC(=O)c2c(O)cc(O)c([C@@H]3O[C@H](CO)[C@@H](O)[C@H](O)[C@H]3O)c2O)cc1`, in series [3], the Activity entry was “Non-Toxic”. The IC50 in series [4] stood at 0.0182 µM. For the same compound, in series [5], the inhibition result is “Active”. The “inhibition (INH)” value in series [6] was “Active”; in series [7], “Not Active”.

A word on the IC50: it is the point on the concentration scale where inhibition reaches its midpoint.
